Numbered stars: 1 amine (or outer) side, 2 acyl side, 3 side chain; on linkers, the order of the positions; unused ones are H or OH. Square brackets hold non-standard residues; d marks the D form. Peptide text beside a SMILES is read from it. * marks the point of attachment. X30 = C[C@@H](CCCCC[N+](C)(C)C)C(=O)*; X21 = CC/N=C(\NCC)NCCC[C@H](C)C(=O)*; X27 = C[C@@H](CCCN1CCN(C)C1=N)C(=O)*; X9 = C[C@@H](CCCC[N+](C)(C)C)C(=O)*; X28 = C/N=C(\NC)NCCC[C@H](C)C(=O)*; NMe5Ava = CN(CCCCC(=O)[*:2])[*:1]; X17 = C[C@@H](CCCN1CCNC1=N)C(=O)*; X25 = C[C@@H](CCCNC1=NCCN1)C(=O)*; X23 = CCNC(=N)NCCC[C@H](C)C(=O)*; X10 = C[C@@H](CCCCCN(C)C)C(=O)*; X14 = CNC(=N)NCCC[C@H](C)C(=O)*; X8 = C[C@@H](CCCNC(=N)N)C(=O)*; X13 = CC/N=C(\NCC)NCCCCC(=O)*; X32 = C[N+](C)(C)CCCCCCC(=O)*; X4 = C[C@@H](CCCCN(C)C)C(=O)*; Tle = CC(C)(C)[C@H](N)C(=O)O; X5 = CCN1CCN(CCCCC(=O)*)C1=N; X11 = C[C@@H](CCCCCN)C(=O)*; X12 = CNCCCCC[C@H](C)C(=O)*; X22 = C[N+](C)(C)CCCCC(=O)*; X15 = O=C(CCCCNC1=NCCCN1)*; X24 = C[C@@H](CCCCN)C(=O)*; X26 = CNCCCC[C@H](C)C(=O)*; X7 = C/N=C(\NC)NCCCCC(=O)*; X18 = N=C1NCCN1CCCCC(=O)*; X31 = CCNC(=N)NCCCCC(=O)*; X2 = O=C(CCCCNC1=NCCN1)*; X20 = CNC(=N)NCCCCC(=O)*; X3 = CNCCC[C@H](C)C(=O)*; X16 = CN(C)CCCCCCC(=O)*; X19 = CN(C)CCCCC(=O)*; Ahp = NCCCCCCC(=O)O; X29 = CNCCCCCC(=O)*; X6 = CNCCCCCCC(=O)*; Ahx = NCCCCCC(=O)O; Ava = NCCCCC(=O)O
Tests used:
Rattus norvegicus [1] = test: Analgesic activity in Sprague-Dawley rat assessed as maximal possible effect paw at 10 mg/kg, ip by hot plate assay; format: functional; settings: route intraperitoneal
Outline: (§1)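 Male Sprague-Dawley rats (240–280 g), 10 mg/kg i.p. (morphine 5 mg/kg, saline controls). Hotplate held at 53.0±0.2°C; latency to hind-paw lift, nibble or shake at serial time points, 30 s cut-off. %MPE from pre- and post-drug latencies; endpoints are maximal %MPE, duration at 100% MPE and area under the response curve. n ≥ 6.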

Rattus norvegicus [2] = test: Analgesic activity in ip dosed Sprague-Dawley rat assessed as paw withdrawal latency by hot plate assay; format: functional; outline: as §1

Row | Compound | MPE (Rattus norvegicus [1]) [%] | Duration at 100% MPE (Rattus norvegicus [2]) [min]
1 | CC(C)C[C@H](NC(=O)[C@@H](NC(=O)[C@H](Cc1ccc(O)cc1)NC(=O)[C@@H]1CCCN1C(=O)[C@H](CCCNC(=N)N)NC(=O)CCCCCCN)C(C)(C)C)C(=O)O (H-[Ahp]RPY[Tle]L-OH) | 100 | 60
2 | CC(C)C[C@H](NC(=O)[C@@H](NC(=O)[C@H](Cc1ccc(O)cc1)NC(=O)[C@@H]1CCCN1C(=O)[C@H](CCCNC(=N)N)NC(=O)CCCCCN)C(C)(C)C)C(=O)O (H-[Ahx]RPY[Tle]L-OH) | 48 | 0
3 | CC(C)C[C@H](NC(=O)[C@@H](NC(=O)[C@H](Cc1ccc(O)cc1)NC(=O)[C@@H]1CCCN1C(=O)[C@H](CCCNC(=N)N)NC(=O)CCCCN)C(C)(C)C)C(=O)O (H-[Ava]RPY[Tle]L-OH) | 51.69 | 0
4 | CNCCCCC(=O)N[C@@H](CCCNC(=N)N)C(=O)N1CCC[C@H]1C(=O)N[C@@H](Cc1ccc(O)cc1)C(=O)N[C@H](C(=O)N[C@@H](CC(C)C)C(=O)O)C(C)(C)C (NMe5Ava-RPY[Tle]L-OH) | 100 | 120
5 | CC(C)C[C@H](NC(=O)[C@@H](NC(=O)[C@H](Cc1ccc(O)cc1)NC(=O)[C@@H]1CCCN1C(=O)[C@H](CCCNC(=N)N)NC(=O)CCCCNC1=NCCN1)C(C)(C)C)C(=O)O (X2-RPY[Tle]L-OH) | 76.4 | 0
6 | CNCCC[C@H](C)C(=O)N[C@@H](CCCNC(=N)N)C(=O)N1CCC[C@H]1C(=O)N[C@@H](Cc1ccc(O)cc1)C(=O)N[C@H](C(=O)N[C@@H](CC(C)C)C(=O)O)C(C)(C)C (X3-RPY[Tle]L-OH) | 82.4 | 0
7 | CC(C)C[C@H](NC(=O)[C@@H](NC(=O)[C@H](Cc1ccc(O)cc1)NC(=O)[C@@H]1CCCN1C(=O)[C@H](CCCNC(=N)N)NC(=O)[C@@H](C)CCCCN(C)C)C(C)(C)C)C(=O)O (X4-RPY[Tle]L-OH) | 84.9 | 0
8 | CCN1CCN(CCCCC(=O)N[C@@H](CCCNC(=N)N)C(=O)N2CCC[C@H]2C(=O)N[C@@H](Cc2ccc(O)cc2)C(=O)N[C@H](C(=O)N[C@@H](CC(C)C)C(=O)O)C(C)(C)C)C1=N (X5-RPY[Tle]L-OH) | 80.48 | 0
9 | CNCCCCCCC(=O)N[C@@H](CCCNC(=N)N)C(=O)N1CCC[C@H]1C(=O)N[C@@H](Cc1ccc(O)cc1)C(=O)N[C@H](C(=O)N[C@@H](CC(C)C)C(=O)O)C(C)(C)C (X6-RPY[Tle]L-OH) | 59.32 | 0
10 | C/N=C(\NC)NCCCCC(=O)N[C@@H](CCCNC(=N)N)C(=O)N1CCC[C@H]1C(=O)N[C@@H](Cc1ccc(O)cc1)C(=O)N[C@H](C(=O)N[C@@H](CC(C)C)C(=O)O)C(C)(C)C (X7-RPY[Tle]L-OH) | 92.28 | 0
11 | CC(C)C[C@H](NC(=O)[C@@H](NC(=O)[C@H](Cc1ccc(O)cc1)NC(=O)[C@@H]1CCCN1C(=O)[C@H](CCCNC(=N)N)NC(=O)[C@@H](C)CCCNC(=N)N)C(C)(C)C)C(=O)O (X8-RPY[Tle]L-OH) | 48.52 | 0
12 | CC(C)C[C@H](NC(=O)[C@@H](NC(=O)[C@H](Cc1ccc(O)cc1)NC(=O)[C@@H]1CCCN1C(=O)[C@H](CCCNC(=N)N)NC(=O)[C@@H](C)CCCC[N+](C)(C)C)C(C)(C)C)C(=O)O.[Cl-] (X9-RPY[Tle]L-OH) | 67.2 | 15
13 | CC(C)C[C@H](NC(=O)[C@@H](NC(=O)[C@H](Cc1ccc(O)cc1)NC(=O)[C@@H]1CCCN1C(=O)[C@H](CCCNC(=N)N)NC(=O)[C@@H](C)CCCCCN(C)C)C(C)(C)C)C(=O)O (X10-RPY[Tle]L-OH) | 60.94 | 0
14 | CC(C)C[C@H](NC(=O)[C@@H](NC(=O)[C@H](Cc1ccc(O)cc1)NC(=O)[C@@H]1CCCN1C(=O)[C@H](CCCNC(=N)N)NC(=O)[C@@H](C)CCCCCN)C(C)(C)C)C(=O)O (X11-RPY[Tle]L-OH) | 100 | 45
15 | CNCCCCC[C@H](C)C(=O)N[C@@H](CCCNC(=N)N)C(=O)N1CCC[C@H]1C(=O)N[C@@H](Cc1ccc(O)cc1)C(=O)N[C@H](C(=O)N[C@@H](CC(C)C)C(=O)O)C(C)(C)C (X12-RPY[Tle]L-OH) | 100 | 75
16 | CC/N=C(\NCC)NCCCCC(=O)N[C@@H](CCCNC(=N)N)C(=O)N1CCC[C@H]1C(=O)N[C@@H](Cc1ccc(O)cc1)C(=O)N[C@H](C(=O)N[C@@H](CC(C)C)C(=O)O)C(C)(C)C (X13-RPY[Tle]L-OH) | 95.68 | 15
17 | CNC(=N)NCCC[C@H](C)C(=O)N[C@@H](CCCNC(=N)N)C(=O)N1CCC[C@H]1C(=O)N[C@@H](Cc1ccc(O)cc1)C(=O)N[C@H](C(=O)N[C@@H](CC(C)C)C(=O)O)C(C)(C)C (X14-RPY[Tle]L-OH) | 100 | 75
18 | CC(C)C[C@H](NC(=O)[C@@H](NC(=O)[C@H](Cc1ccc(O)cc1)NC(=O)[C@@H]1CCCN1C(=O)[C@H](CCCNC(=N)N)NC(=O)CCCCNC1=NCCCN1)C(C)(C)C)C(=O)O (X15-RPY[Tle]L-OH) | 79.62 | 0

Row | Compound | MPE (Rattus norvegicus [1]) [%] | Duration at 100% MPE (Rattus norvegicus [2]) [min]
19 | CC(C)C[C@H](NC(=O)[C@@H](NC(=O)[C@H](Cc1ccc(O)cc1)NC(=O)[C@@H]1CCCN1C(=O)[C@H](CCCNC(=N)N)NC(=O)CCCCCCN(C)C)C(C)(C)C)C(=O)O (X16-RPY[Tle]L-OH) | 29 | 0
20 | CC(C)C[C@H](NC(=O)[C@@H](NC(=O)[C@H](Cc1ccc(O)cc1)NC(=O)[C@@H]1CCCN1C(=O)[C@H](CCCNC(=N)N)NC(=O)[C@@H](C)CCCN1CCNC1=N)C(C)(C)C)C(=O)O (X17-RPY[Tle]L-OH) | 55 | 0
21 | CC(C)C[C@H](NC(=O)[C@@H](NC(=O)[C@H](Cc1ccc(O)cc1)NC(=O)[C@@H]1CCCN1C(=O)[C@H](CCCNC(=N)N)NC(=O)CCCCN1CCNC1=N)C(C)(C)C)C(=O)O (X18-RPY[Tle]L-OH) | 82.8 | 0
22 | CC(C)C[C@H](NC(=O)[C@@H](NC(=O)[C@H](Cc1ccc(O)cc1)NC(=O)[C@@H]1CCCN1C(=O)[C@H](CCCNC(=N)N)NC(=O)CCCCN(C)C)C(C)(C)C)C(=O)O (X19-RPY[Tle]L-OH) | 100 | 90
23 | CNC(=N)NCCCCC(=O)N[C@@H](CCCNC(=N)N)C(=O)N1CCC[C@H]1C(=O)N[C@@H](Cc1ccc(O)cc1)C(=O)N[C@H](C(=O)N[C@@H](CC(C)C)C(=O)O)C(C)(C)C (X20-RPY[Tle]L-OH) | 100 | 75
24 | CC/N=C(\NCC)NCCC[C@H](C)C(=O)N[C@@H](CCCNC(=N)N)C(=O)N1CCC[C@H]1C(=O)N[C@@H](Cc1ccc(O)cc1)C(=O)N[C@H](C(=O)N[C@@H](CC(C)C)C(=O)O)C(C)(C)C (X21-RPY[Tle]L-OH) | 10 | 0
25 | CC(C)C[C@H](NC(=O)[C@@H](NC(=O)[C@H](Cc1ccc(O)cc1)NC(=O)[C@@H]1CCCN1C(=O)[C@H](CCCNC(=N)N)NC(=O)CCCC[N+](C)(C)C)C(C)(C)C)C(=O)O.[Cl-] (X22-RPY[Tle]L-OH) | 100 | 60
26 | CCNC(=N)NCCC[C@H](C)C(=O)N[C@@H](CCCNC(=N)N)C(=O)N1CCC[C@H]1C(=O)N[C@@H](Cc1ccc(O)cc1)C(=O)N[C@H](C(=O)N[C@@H](CC(C)C)C(=O)O)C(C)(C)C (X23-RPY[Tle]L-OH) | 74.48 | 0
27 | CC(C)C[C@H](NC(=O)[C@@H](NC(=O)[C@H](Cc1ccc(O)cc1)NC(=O)[C@@H]1CCCN1C(=O)[C@H](CCCNC(=N)N)NC(=O)[C@@H](C)CCCCN)C(C)(C)C)C(=O)O (X24-RPY[Tle]L-OH) | 86 | 0
28 | CC(C)C[C@H](NC(=O)[C@@H](NC(=O)[C@H](Cc1ccc(O)cc1)NC(=O)[C@@H]1CCCN1C(=O)[C@H](CCCNC(=N)N)NC(=O)[C@@H](C)CCCNC1=NCCN1)C(C)(C)C)C(=O)O (X25-RPY[Tle]L-OH) | 79.31 | 0
29 | CNCCCC[C@H](C)C(=O)N[C@@H](CCCNC(=N)N)C(=O)N1CCC[C@H]1C(=O)N[C@@H](Cc1ccc(O)cc1)C(=O)N[C@H](C(=O)N[C@@H](CC(C)C)C(=O)O)C(C)(C)C (X26-RPY[Tle]L-OH) | 55.8 | 0
30 | CC(C)C[C@H](NC(=O)[C@@H](NC(=O)[C@H](Cc1ccc(O)cc1)NC(=O)[C@@H]1CCCN1C(=O)[C@H](CCCNC(=N)N)NC(=O)[C@@H](C)CCCN1CCN(C)C1=N)C(C)(C)C)C(=O)O (X27-RPY[Tle]L-OH) | 76.07 | 0
31 | C/N=C(\NC)NCCC[C@H](C)C(=O)N[C@@H](CCCNC(=N)N)C(=O)N1CCC[C@H]1C(=O)N[C@@H](Cc1ccc(O)cc1)C(=O)N[C@H](C(=O)N[C@@H](CC(C)C)C(=O)O)C(C)(C)C (X28-RPY[Tle]L-OH) | 63.3 | 0
32 | CNCCCCCC(=O)N[C@@H](CCCNC(=N)N)C(=O)N1CCC[C@H]1C(=O)N[C@@H](Cc1ccc(O)cc1)C(=O)N[C@H](C(=O)N[C@@H](CC(C)C)C(=O)O)C(C)(C)C (X29-RPY[Tle]L-OH) | 100 | 30
33 | CC(C)C[C@H](NC(=O)[C@@H](NC(=O)[C@H](Cc1ccc(O)cc1)NC(=O)[C@@H]1CCCN1C(=O)[C@H](CCCNC(=N)N)NC(=O)[C@@H](C)CCCCC[N+](C)(C)C)C(C)(C)C)C(=O)O.[Cl-] (X30-RPY[Tle]L-OH) | 19.9 | 0
34 | CCNC(=N)NCCCCC(=O)N[C@@H](CCCNC(=N)N)C(=O)N1CCC[C@H]1C(=O)N[C@@H](Cc1ccc(O)cc1)C(=O)N[C@H](C(=O)N[C@@H](CC(C)C)C(=O)O)C(C)(C)C (X31-RPY[Tle]L-OH) | 37.36 | 0
35 | CC(C)C[C@H](NC(=O)[C@@H](NC(=O)[C@H](Cc1ccc(O)cc1)NC(=O)[C@@H]1CCCN1C(=O)[C@H](CCCNC(=N)N)NC(=O)CCCCCC[N+](C)(C)C)C(C)(C)C)C(=O)O.[Cl-] (X32-RPY[Tle]L-OH) | 55.7 | 0

Reference: ChEMBL document CHEMBL1177699, “Identification and functional characterization of a stable, centrally active derivative of the neurotensin (8-13) fragment as a potential first-in-class analgesic” (J Med Chem, 2010)
